Experimental data published in PMC7558257 (Acta Pharmaceutica Sinica. B, 2020).

Assays:
[1] = target: Human dihydroorotate dehydrogenase (DHODH) (Homo sapiens, UniProt Q02127); assay: In vitro DHODH enzyme inhibition assay; type: biochemical; conditions: for inhibition at 10 µM: read-out: Inhibition (%) at 10 μmol/L; for potency loss relative to naphthyl compound 24: vs. 24
[2] = tested on: collagen-induced arthritis (CIA) in Wistar rats; assay: Collagen-induced arthritis; type: in vivo; conditions: for volumes of paws in CIA rats compared to model rats: orally once a day for 28 days, methotrexate 0.3 mg/kg; for arthritis score (stabilized, lastly): scale 0-4, model group around 2.3
Procedure, shortened: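 Adult male Wistar rats (130–150 g) were immunized with emulsified bovine type II collagen on Days 1 and 7. Dosing was oral, once daily for 28 days, with 0.5% CMC-Na vehicle. Arthritis was scored 0–4 daily, blinded. Body weight was taken every 3 days, plus hind-paw volume and terminal joint histopathology. Data are mean ± SEM.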

ICR mice = assay: Acute toxicity study in mice; type: in vivo
[3] = In vivo single dose PK study in rats; conditions: male, Sprague-Dawley, rat, plasma
Procedure, shortened: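 Male Sprague–Dawley rats (n = 3 per route) received the test compound at 1 mg/kg i.v. or 10 mg/kg p.o. Heparinized blood was sampled at 5, 15 and 30 min and at 1, 2, 4, 8 and 24 h. Levels were quantified by LC/MS/MS, with noncompartmental PK analysis. For i.v., Cmax was taken as C0.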

Chain of Human dihydroorotate dehydrogenase (DHODH) (Q02127 whole entry): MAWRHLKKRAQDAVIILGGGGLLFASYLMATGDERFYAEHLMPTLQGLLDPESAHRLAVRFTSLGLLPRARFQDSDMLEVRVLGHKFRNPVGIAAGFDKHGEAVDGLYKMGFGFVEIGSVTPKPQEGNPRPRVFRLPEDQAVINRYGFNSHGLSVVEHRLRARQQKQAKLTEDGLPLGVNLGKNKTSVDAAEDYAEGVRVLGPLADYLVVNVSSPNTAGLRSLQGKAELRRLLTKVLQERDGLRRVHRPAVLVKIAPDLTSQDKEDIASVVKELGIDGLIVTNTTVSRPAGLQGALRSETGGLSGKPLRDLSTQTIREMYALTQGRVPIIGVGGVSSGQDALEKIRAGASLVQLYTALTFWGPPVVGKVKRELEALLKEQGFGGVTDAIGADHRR

| Structure (SMILES) | IC50 [1] [µM] | inhibition at 10 µM [1] [%] | further results |
| --- | --- | --- | --- |
| C/C(=C\c1cc2ccccc2n1C)C(=O)Nc1ccccc1C(=O)O [Compound 32, (E)-2-(2-Methyl-3-(1-methyl-1H-indol-2-yl)acrylamido)benzoic acid] | 0.317 ± 0.008 | 84.3 | potency loss relative to naphthyl compound 24 [1]: 4 fold |
| C/C(=C\c1ccc2cc(Br)ccc2c1)C(=O)Nc1ccccc1C(=O)O [Compound 26] | 0.448 ± 0.008 | 85.4 | – |
| C/C(=C\c1ccc(C)c(C)c1)C(=O)Nc1ccccc1C(=O)O [Compound 16] | 0.394 ± 0.004 | 92.9 | – |
| COc1ccc2cc(/C=C(\C)C(=O)Nc3ccccc3C(=O)O)ccc2c1 [Compound 25] | 0.129 ± 0.008 | 88.2 | – |
| CC(C)(Oc1ccc2ccccc2c1)C(=O)Nc1ccccc1C(=O)O [Compound 37, 2-(2-Methyl-2-(naphthalen-2-yloxy)propanamido)benzoic acid] | > 10 | 20.3 | – |
| O=C(/C=C/c1ccc2ccccc2c1)Nc1ccccc1C(=O)O [Compound 38] | 0.712 ± 0.012 | 87.5 | – |
| CN(Cc1cnc2nc(N)nc(N)c2n1)c1ccc(C(=O)N[C@@H](CCC(=O)O)C(=O)O)cc1 [methotrexate, reference compound] | – | – | volumes of paws in CIA rats compared to model rats ([2]; 54 at 10 and 30 mg/kg): significantly decreased |
| C/C(=C\c1ccc(Cl)c(C(F)(F)F)c1)C(=O)Nc1ccccc1C(=O)O [Compound 18] | 0.894 ± 0.063 | 84.6 | – |
| O=C(COc1ccc([N+](=O)[O-])cc1)Nc1ccccc1C(=O)O [Compound 9, 2-(2-(4-Nitrophenoxy)acetamido)benzoic acid] | – | 45.3 | – |
| C/C(=C\c1ccc2ccccc2c1Br)C(=O)Nc1ccc(F)cc1C(=O)O [Compound 55] | – | 98.6 | – |
| C/C(=C\c1ccc2ccccc2c1F)C(=O)Nc1ccccc1C(=O)O [Compound 28] | 0.057 ± 0.002 | 89.3 | – |
| C/C(=C\c1ccc2ccccc2c1)C(=O)Nc1ccc(C)cc1C(=O)O [Compound 46] | 0.688 ± 0.006 | 82.9 | – |
| COc1ccc(/C=C(\C)C(=O)Nc2ccccc2C(=O)O)cc1 [Compound 14] | 0.561 ± 0.014 | 88.7 | – |
| COc1ccc(/C=C(\C)C(=O)Nc2ccccc2C(=O)O)cc1OC [Compound 20] | 0.612 ± 0.011 | 91.5 | – |
| C/C(=C\c1ccc2ccccc2c1)C(=O)Nc1cc(F)ccc1C(=O)O [Compound 43] | > 10 | 34.9 | – |
| O=C(COc1ccccc1)Nc1ccccc1C(=O)O [Compound 10] | – | 31.7 | – |
| O=C(Nc1ccccc1C(=O)O)/C(Cl)=C/c1ccc2ccccc2c1 [Compound 39] | 0.061 ± 0.001 | 88.6 | – |
| C/C(=C\c1ccc2ccccc2c1)C(=O)Nc1ccccc1C(N)=O [Compound 51] | 5.35 ± 0.172 | 66.9 | – |
| COc1ccc(NC(=O)/C(C)=C/c2ccc3ccccc3c2)c(C(=O)O)c1 [Compound 47] | > 10 | 48.2 | – |
| C/C(=C\c1ccc2ccccc2c1)C(=O)Nc1sccc1C(=O)O [Compound 49] | 2.13 ± 0.11 | 79.3 | – |
| O=C(Nc1ccccc1C(=O)O)/C(Br)=C/c1ccc2ccccc2c1 [Compound 40] | 0.085 ± 0.004 | 88.6 | – |
| C/C(=C\c1ccc2ccccc2c1)C(=O)Nc1ccc(Br)cc1C(=O)O [Compound 45] | 1.82 ± 0.02 | 80.8 | – |
| C/C(=C\c1ccc2ccccc2c1Cl)C(=O)Nc1ccccc1C(=O)O [Compound 29] | 0.078 ± 0.003 | 96.4 | – |
| C/C(=C\c1ccc2ccccc2c1Cl)C(=O)Nc1ccc(F)cc1C(=O)O [Compound 54] | – | 98.7 | arthritis score (stabilized, lastly) ([2]; 10 mg/kg orally once a day for 28 days): around 1; arthritis score (stabilized, lastly) ([2]; 30 mg/kg orally once a day for 28 days): ~0.6; histopathological symptoms of arthritis in ankle joints (H&E) ([2]; 54 at 10 and 30 mg/kg, after four weeks of therapy, dose-dependent): significantly alleviated; volumes of paws in CIA rats compared to model rats ([2]; 54 at 10 and 30 mg/kg): significantly decreased; behavior and mortality (ICR mice; single intragastric dose 300 and 500 mg/kg, 14 days observation, n = 3): No obvious abnormal in behaviors or mortality; morphological examination of liver and kidney (ICR mice; single intragastric dose 300 and 500 mg/kg, day 14): did not find remarkable injury; body weight change compared to control group (ICR mice; single intragastric dose 300 and 500 mg/kg, end of experiment (day 14)): no significant change in body weight; tolerated dose (ICR mice; single intragastric dose, mice): ≥ 500 mg/kg; AUC ([3]; iv, 1 mg/kg): 381 µg·h/mL; Cmax ([3]; iv, 1 mg/kg): 31.5 µg/mL; Vd ([3]; iv, 1 mg/kg): 0.069 L/kg; clearance ([3]; iv, 1 mg/kg): 2.6 mL/h/kg; half-life ([3]; iv, 1 mg/kg): 18.1 h; bioavailability ([3]; oral, 10 mg/kg): 67.1%; AUC ([3]; po, 10 mg/kg): 2560 µg·h/mL; Cmax ([3]; po, 10 mg/kg): 77.8 µg/mL; Tmax ([3]; po, 10 mg/kg): 4.67 h; half-life ([3]; po, 10 mg/kg): 21.5 h |

| Structure (SMILES) | IC50 [1] [µM] | inhibition at 10 µM [1] [%] | further results |
| --- | --- | --- | --- |
| C/C(=C\c1ccc2ccccc2c1)C(=O)Nc1ccccc1C(=O)O [Compound 24] | 0.075 ± 0.002 | 93.9 | – |
| C/C(=C\c1ccc2c(Cl)cccc2c1)C(=O)Nc1ccccc1C(=O)O [Compound 27] | 0.256 ± 0.009 | 96.8 | – |
| CC/C(=C\c1ccc2ccccc2c1)C(=O)Nc1ccccc1C(=O)O [Compound 41] | 0.606 ± 0.031 | 82.8 | – |
| C/C(=C\c1ccc(C(F)(F)F)nc1)C(=O)Nc1ccccc1C(=O)O [Compound 13] | 6.11 ± 0.102 | 69.3 | – |
| C/C(=C\c1ccc(C(F)(F)F)cc1)C(=O)Nc1ccccc1C(=O)O [Compound 12] | 1.04 ± 0.04 | 82.3 | – |
| C/C(=C\c1cc(Cl)cc(Cl)c1)C(=O)Nc1ccccc1C(=O)O [Compound 21] | 0.724 ± 0.028 | 89.4 | – |
| C/C(=C\c1cccc(Oc2ccccc2)c1)C(=O)Nc1ccccc1C(=O)O [Compound 35] | 0.597 ± 0.006 | 89.5 | – |
| O=C(COc1ccc2ccccc2c1)Nc1ccccc1C(=O)O [Compound 36] | 1.87 ± 0.048 | 76.1 | – |
| C/C(=C\c1ccc2ccccc2c1F)C(=O)Nc1ccc(F)cc1C(=O)O [Compound 53] | – | 98 | – |
| C/C(=C\c1ccc(Cl)c(Cl)c1)C(=O)Nc1ccccc1C(=O)O [Compound 19] | 0.529 ± 0.024 | 91.7 | – |
| C/C(=C\c1ccc2ccccc2c1)C(=O)Nc1ccc(C(F)(F)F)cc1C(=O)O [Compound 48] | 0.874 ± 0.005 | 87.4 | – |
| C/C(=C\c1cc2ccccc2cn1)C(=O)Nc1ccccc1C(=O)O [Compound 31] | 0.646 ± 0.009 | 87.4 | potency loss relative to naphthyl compound 24 [1]: 8 fold |
| C/C(=C\c1ccc2c(c1)CCC2)C(=O)Nc1ccccc1C(=O)O [Compound 22] | 0.252 ± 0.017 | 86.9 | – |
| C/C(=C\c1ccc2c(c1)CCCC2)C(=O)Nc1ccccc1C(=O)O [Compound 23] | 0.115 ± 0.001 | 85.2 | – |
| C/C(=C\c1ccc(-c2ccccc2)cc1)C(=O)Nc1ccccc1C(=O)O [Compound 33] | 0.626 ± 0.013 | 89.8 | – |
| C/C(=C\c1ccc2ccccc2c1)C(=O)Nc1ccncc1C(=O)O [Compound 50, (E)-4-(2-Methyl-3-(naphthalen-2-yl)acrylamido)nicotinic acid] | 1.691 ± 0.014 | 74.1 | – |
| C/C(=C\c1ccccc1)C(=O)Nc1ccccc1C(=O)O [Compound 11] | – | 85.6 | – |
| C/C(=C\c1ccc(Oc2ccccc2)cc1)C(=O)Nc1ccccc1C(=O)O [Compound 34] | 0.63 ± 0.014 | 90.4 | – |
| C/C(=C\c1ccc(C)c(Cl)c1)C(=O)Nc1ccccc1C(=O)O [Compound 17] | 0.384 ± 0.016 | 91 | – |
| C/C(=C\c1ccc2ccccc2c1)C(=O)Nc1ccc(F)cc1C(=O)O [Compound 42] | – | 90 | improvement in potency for inhibition of DHODH vs. 24 ([1]; 42 vs. 24): 1 fold |
| C/C(=C\c1ccc(C(C)(C)C)cc1)C(=O)Nc1ccccc1C(=O)O [Compound 15] | 0.836 ± 0.021 | 86.6 | – |
| COC(=O)c1ccccc1NC(=O)/C(C)=C/c1ccc2ccccc2c1 [Compound 52, Methyl (E)-2-(2-methyl-3-(naphthalen-2-yl)acrylamido)benzoate] | > 10 | 29.6 | DHODH inhibition, result in words [1]: completely inactive |
| C/C(=C\c1ccc2ccccc2c1Br)C(=O)Nc1ccccc1C(=O)O [Compound 30] | 0.058 ± 0.001 | 90.2 | – |
| C/C(=C\c1ccc2ccccc2c1)C(=O)Nc1ccc(Cl)cc1C(=O)O [Compound 44] | 0.623 ± 0.001 | 83 | – |
